The full list was thinned out, with hits kept by preference.
XBP1 UPR activ: adaptive UPR (XBP1) activation. CHO-XBP1 luciferase reporter, IRE1-XBP1 UPR activation, luminescence; percent of tunicamycin response, DMSO as zero. activation, % at 20 µM. 0.33% of 330,000 active. AID 463104;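 active = versus positive control, 20 µM dose yields 30% or more activation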
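Signal: luciferase luminescence; Assay system: CHO-XBP1 luciferase reporter cells; Amount: one thousand reporter cells per well; Dosing: 20 µM single concentration, DMSO 1%; Benchmarks: high control tunicamycin 10 µg/mL final, low control DMSO vehicle only; Schedule: 6 h compound exposure at 37 °C, 5% CO2; Evaluation: percent activation relative to tunicamycin reference.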
CHOP inh: blocks CHOP induction under ER stress | CHO-K1 CHOP-promoter luciferase, tunicamycin-induced, 15-18 h | inhibition, % at 10 µM | 3.8% of 220,000 active;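 active = compounds that reduced the stress-induced luciferase reporter signal by more than about 70% of percent inhibition, limit read from the data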
UPR CHOP act: apoptotic UPR (CHOP) activation; CHO-CHOP luciferase reporter, luminescence; percent of tunicamycin response over DMSO baseline; activation, % at 10 µM; 0.34% of 330,000 active;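 active = at 10 µM dose, activation of 40% or more, normalized to positive control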
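System: CHO-CHOP luciferase reporter cell line; amount: 500 cells/well; buffer or medium: F12 medium containing 10% fetal bovine serum; incubation: 6 h compound exposure at 37 °C after overnight seeding; measured by: luciferase luminescence after 10 min with Steady-Glo reagent; evaluation: % reporter activation, DMSO baseline versus tunicamycin full activation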
697 NFkB inh: inhibitors of the PMA/ionomycin-induced NF-kB reporter in 697 B cells. 0.33% of 330,000 active. 697 B-cell NF-kB luciferase reporter, 16 h. inhibition, % at 4 µM. AID 435022; in the data active = inhibition above about 35%
Jurkat NFkB inh: lowers PMA/ionomycin-induced NF-kB signal in Jurkat cells. PMA/ionomycin-induced NF-kB luciferase reporter, luminescence. inhibition, % at 4 µM. 0.53% of 330,000 active. AID 435003; in the data active = inhibition above about 50%
Hits are given with their value; - = inactive; . = not tested or not shown.

SMILES	XBP1 UPR activ	CHOP inh	UPR CHOP act	697 NFkB inh	Jurkat NFkB inh
COC(=O)CN1C(=O)[C@H]2[C@@H](c3ccc(C)o3)N3C(=O)CN(CC4CC4)C(=O)[C@@]3(C)[C@H]2C1=O	-	.	-	-	-
Cc1ccc(C(C)C)c(OCc2n[nH]c(=S)o2)c1	-	-	-	-	-
CCN(CC)c1ccc(N/C(N)=N/c2nc(C(F)(F)F)cc(=O)[nH]2)cc1	-	73	-	-	-
Cc1cccc(OCCn2nc(C(=O)O)c3ccccc3c2=O)c1	-	85	-	-	-
COc1cccc2c1OCC(C(=O)O)C2 (centres undefined)	-	-	-	-	-
COc1ccc(Oc2nnc(-c3ccc(C)cc3)c3ccccc23)cc1	-	83	-	-	-
O=C(Cc1cn2ccsc2n1)Nc1nc2c(s1)CCCC2	-	-	-	-	-
Cc1ccc(C(=O)CC(=O)c2cccc(F)c2)c(O)c1	-	89	-	-	-
CCCCc1nc(Cl)c(C#N)c2c1CCCC2	-	88	-	-	-
COc1ccc(CNCc2ccco2)cc1OCc1ccccc1	-	-	-	-	-
C/C(CCc1ccccc1)=N\NC(=O)CC(=O)NCCc1ccccc1	-	-	-	-	-
CCN(CC(=O)Nc1ccc(Cl)c(C(F)(F)F)c1)CC(=O)NC1CCS(=O)(=O)C1 (centres undefined)	-	-	-	-	-
COc1ccccc1N=Cc1c(C)c(C#N)c2[nH]c3ccccc3n2c1=O	-	84	-	-	-
Cc1ccc(C)c(NC(=S)NC(NC(=O)Cc2cccc3ccccc23)C(Cl)(Cl)Cl)c1 (centres undefined)	47	79	52	-	-
CC(=O)c1sc(NC(=O)COc2c(C)cc(Cl)cc2C)nc1C	-	83	-	-	-
CCN1CCN(Cc2ccc(NC(=O)c3cc(NC(=O)N4CCNC4=O)cc(OC)c3)cc2C(F)(F)F)CC1	-	-	-	-	-
COc1ccc(C2C(C#N)=C(N)Oc3cc(O)ccc32)cc1OC (centres undefined)	-	-	-	-	-
CN1CCN(c2nc3c(c(=O)[nH]c(=O)n3C)n2CCSc2nc3ccccc3s2)CC1	-	-	-	-	-
N#Cc1ccsc1NC(=O)CN1CCN(S(=O)(=O)c2ccc3ccccc3c2)CC1	-	77.5	-	-	-
O=C(O)c1ccc(C(=O)C(=O)c2ccccc2)cc1	-	-	-	-	-
CCn1c(C)cc(/C=C2\NC(=O)N(CC(=O)Nc3cccc(C)c3)C2=O)c1C	-	81	-	-	-
N#Cc1ccc(/C=C\c2nccc3c2[nH]c2ccccc23)cc1	-	78	-	-	-
Cc1cc(C(=O)Nc2sc(C)c(C)c2C#N)c(C)o1	-	75.4	-	-	-
C=CCN=C1NN=C(c2ccc3c(c2)OCCO3)CS1	-	71	-	-	-
Cc1occc1-c1nnc(SCC(=O)NC2CC2)n1C(C)C	-	.	-	-	-
SMILES	XBP1 UPR activ	CHOP inh	UPR CHOP act	697 NFkB inh	Jurkat NFkB inh
C=CCn1c(N2CCOCC2)nc2c1c(=O)[nH]c(=O)n2C	-	-	-	-	-
OC(COc1cccc2ccccc12)CN1CCN(c2cccc(Cl)c2)CC1 (centres undefined)	-	71	-	-	-
O=C(O/N=C1\C(=O)N(c2ccccc2)c2ccccc21)C1CC1	-	73	-	-	-
CN(C)S(=O)(=O)Nc1cc(Cl)cc(Cl)c1	-	-	-	-	-
CN1/C(=C\C(=O)Nc2ccc(Br)cc2)C(C)(C)c2ccccc21	-	82.1	-	-	-
CC1CN(S(=O)(=O)c2cccc(C(=O)N(CCc3ccccc3)Cc3ccccc3)c2)CC(C)O1 (centres undefined)	-	.	-	-	-
Cc1ccccc1CCN(C(=O)Cn1nnc2ccccc21)C(C(=O)NCC1CCCO1)c1nc2ccccc2n1C (centres undefined)	-	82	-	-	-
O=S(=O)(Nc1ccc2c(c1)OCO2)c1ccc(Cl)cc1F	-	.	-	-	-
CN1C(=O)Cc2cc(S(=O)(=O)Nc3ccc(N4CCOCC4)cc3)ccc21	-	.	-	-	-
CS(=O)(=O)c1ncc(Cl)c(C(=O)Nc2ccc3ccccc3c2)n1	.	105.5	.	.	.
O=C(NC(NNc1ccc([N+](=O)[O-])cc1)(C(F)(F)F)C(F)(F)F)c1ccc(Cl)cc1	-	79.3	-	-	-

Compound activity as filed in PubChem.
